Screening results deposited in PubChem by The Scripps Research Institute Molecular Screening Center.
OX1R antag-1 = blocks the human orexin 1 receptor | O43613 | OX1R-expressing cells, FRET antagonist read-out | inhibition, % at 6.6 µM | 1.8% of 330,000 active; in the data active = inhibition mostly above about 38%, no sharp cut-off; inactive = mostly below about 40%
OX1R antag-2 = antagonists of human orexin 1 receptor; AID 434989; O43613; 0.43% of 330,000 active; CHO/OX1R cells, Fluo-8 calcium fluorescence, orexin A; inhibition, % at 5 µM;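 active = inhibition above its plate's threshold, mean inhibition of all tested compounds on the plate plus 3 SD, cut at about 37% in these data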
TRPML3 ag = activates the human TRPML3 channel. AID 1448. 0.29% of 220,000 active. Q8TDD5. activation, % at 3 µM. HEK293 TRPML3-YFP, Fluo-8 calcium fluorescence; 100% = the carbachol control signal;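 active = activation above its plate's cutoff, the mean activation of the plate's test wells plus 3 SD, cut at about 12% in these data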
Target sequence (Q8TDD5 whole entry, looked up): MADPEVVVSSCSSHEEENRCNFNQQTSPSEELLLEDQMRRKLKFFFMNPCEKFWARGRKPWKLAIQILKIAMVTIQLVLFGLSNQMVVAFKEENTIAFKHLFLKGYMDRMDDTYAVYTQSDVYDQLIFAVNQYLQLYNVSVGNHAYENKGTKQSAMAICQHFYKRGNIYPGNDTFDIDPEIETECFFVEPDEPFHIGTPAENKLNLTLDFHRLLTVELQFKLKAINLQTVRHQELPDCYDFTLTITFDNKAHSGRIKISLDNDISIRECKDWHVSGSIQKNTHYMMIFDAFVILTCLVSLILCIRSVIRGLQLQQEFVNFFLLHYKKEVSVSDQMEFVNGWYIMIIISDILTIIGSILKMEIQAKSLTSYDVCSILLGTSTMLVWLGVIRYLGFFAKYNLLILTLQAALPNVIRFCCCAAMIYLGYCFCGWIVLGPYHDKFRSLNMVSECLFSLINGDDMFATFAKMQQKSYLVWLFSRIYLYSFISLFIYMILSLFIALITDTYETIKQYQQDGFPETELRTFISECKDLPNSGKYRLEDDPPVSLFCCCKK
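system = HEK293 cells stably carrying human TRPML3-YFP | doses = one concentration, 3 µM nominal, 0.3% DMSO | timing = dye loading 1 h 37 °C then 30 min ambient, 125 s read | detection = Fluo-8 calcium dye fluorescence, ex 470-495, em 515-575 nm | benchmarks = high control carbachol 87 µM, low control DMSO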
TRPN1 ag = agonists of zebrafish TRPN1 channel | HEK293 zebrafish TRPN1-YFP, Fluo-8 calcium fluorescence; 100% = response to 87 µM carbachol | activation, % at 3 µM | 0.18% of 220,000 active | AID 1424;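 active = activation above its plate's cutoff, the mean activation of test wells on that plate plus 3 SD, cut at about 19% in these data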
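Material – zebrafish TRPN1-YFP in HEK293 cells · Doses – 3 µM single point · Schedule – dye 1 h 37 °C plus 30 min RT · Signal – Fluo-8 calcium fluorescence, excitation 470-495 nm, emission 515-575 nm · Read-out – % activation versus carbachol response · Control set – carbachol high, DMSO low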
CHO parental Ca = counter-screen for OX1R antagonists: effect in parental CHO cells; parental CHO-K1, ATP-induced calcium, Fluo-8 fluorescence; inhibition, % at 5.6 µM; 0.63% of 330,000 active; AID 463079;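 active = inhibition above that plate's mean sample inhibition plus 3 SD, cut at about 26% in these data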
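Material: parental CHO cells / Compound: single nominal dose of 5.6 µM per compound / Signal: Fluo-8 fluorescence / Replicates: singlicate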
Numbers stand for hits; i = inactive; nt = not tested or not shown; ! = not active in a repeat. Compounds with a hit are over-represented: about 2.5% of the library has one in this group of screens.

SMILES	OX1R antag-1	OX1R antag-2	TRPML3 ag	TRPN1 ag	CHO parental Ca
CC1CCC(C(C)C)C(OC(=O)Cn2c(-c3ccc(Br)cc3)[n+](C)c3ccccc32)C1 (stereo not given)	i	i	i	i	30!
CN(C)c1ccc(C#Cc2ccc3cc(CCCO)oc(=O)c3c2)cc1	i	i	nt	nt	i
Cc1nc(SCc2nc3ccccc3[nH]2)c2oc3ccc(Br)cc3c2n1	i	i	nt	nt	i
COc1c(OC)c(O)c2c(=O)c(O)c(-c3ccccc3)oc2c1OC	57	i	i	i	i
CCC(=O)N1CCN(c2ccc(NC(=O)c3ccc([N+](=O)[O-])o3)cc2Cl)CC1	nt	nt	i	i	nt
O=[N+]([O-])c1ccc2[nH]c(O)c(N=NC(=S)NCC3CCCO3)c2c1 (stereo not given)	i	i	i	i	i
O=C1CCCCCN1CP(=O)(O)CN1CCCCCC1=O	i	i	i	i	i
CCC(=O)NC(c1cc(Cl)c2ccccc2c1O)C1CC1 (stereo not given)	62.9	i	nt	nt	i
COc1ccc(CNC(=O)COc2cc3c(c4oc(=O)cc(C)c24)CCC(C)(C)O3)cc1OC	42	i	nt	nt	i
COc1ccc(OCC(=O)Nc2nc3ccccc3[nH]2)cc1	i	i	i	i	i
Cc1ccc(-c2noc(CCC(=O)NCCCN3CCN(c4cccc(Cl)c4)CC3)n2)cc1	i	52	i	i	i
COc1ccc(/C=N/OC(=O)Nc2ccc(Cl)cc2)c(OC)c1	i	i	i	i	i
COc1ccccc1C(=O)NCC(c1ccco1)N1CCc2ccccc21 (stereo not given)	i	i	nt	nt	i
Cc1cc(NC(=O)CSc2nnc(-c3ccc([N+](=O)[O-])cc3)o2)no1	59	i	nt	nt	i
Clc1ccc(CONc2ncnc3nonc23)c(Cl)c1	i	i	i	i	i
COc1ccc(OCCSc2nnc(CCNC(=O)c3ccc(Cl)c(Cl)c3)n2C)cc1	i	i	i	i	i
O=[N+]([O-])c1ccc(Sc2nc3ccccc3o2)c([N+](=O)[O-])c1	37	i	i	i	i
CCC(=O)N1CCc2cc(S(=O)(=O)NCCC(=O)N3CC=C(c4ccccc4)CC3)ccc21	55	i	i	i	i
Cc1nc(-c2coc3cc(OCC(=O)O)ccc3c2=O)cs1	i	i	i	i	i
CC(C)Cc1ccc(C(C)C(=O)Nc2ccccc2O)cc1 (stereo not given)	i	101	22	46	82
Cc1ccc(S(=O)(=O)N(C)c2ccc(OCC(=O)Nc3cccc(-n4cnnn4)c3C)cc2)cc1	i	i	i	i	i
Cc1ccc(C(=O)Nc2cccc(S(=O)(=O)N3CCCC3)c2)o1	i	i	nt	nt	i
COc1ccc(C)cc1NC(=O)CCNS(=O)(=O)c1cccc2nonc12	71	i	nt	nt	i
CCOCc1c(C(=O)NC2=Nc3ccccc3NC(CC)=C2C(=O)OCC)oc2ccccc12	39.5	i	i	i	i
O=C(COc1ncnc2ccccc12)NC1CCCC1	i	i	nt	nt	i
SMILES	OX1R antag-1	OX1R antag-2	TRPML3 ag	TRPN1 ag	CHO parental Ca
O=C(NNC(=O)c1ccccc1F)c1cccc(S(=O)(=O)N2CCc3ccccc32)c1	i	i	nt	nt	i
Cc1ccc(C(=O)NNC(=S)NC(=O)c2ccccc2)cc1	i	57.2	nt	nt	33.6
O=C(O)Cn1c(O)c(C2=c3ccccc3=NC2=O)sc1=O	47	i	nt	nt	i
Cc1cc(C)c(NC(=O)CSc2cccc[n+]2[O-])c(C)c1	i	i	nt	nt	i
C/C(Cl)=C\COc1cc(C)nc2c(Br)cccc12	i	i	i	i	i
O=c1[nH]c2cc([N+](=O)[O-])c([N+](=O)[O-])cc2[nH]c1=O	56	i	i	i	i
CCOc1c(OC(C)=O)ccc(/C=C/c2ccc3cccc(OC(C)=O)c3n2)c1[N+](=O)[O-]	i	i	i	i	i
Cc1cc2oc(=O)cc(CN3CCN(Cc4ccc5c(c4)OCO5)CC3)c2cc1C	i	i	i	i	100
CC(=O)c1sc(NC(=O)CCS(=O)(=O)c2ccc(C)cc2)nc1C	i	i	nt	nt	i
O=C(COc1ccc(Cl)cc1Cl)Nc1ccccc1NS(=O)(=O)c1cccs1	52.1	i	i	i	i
